Measured values as given in ChEMBL document CHEMBL2146397, “The Substrate-Activity-Screening methodology applied to receptor tyrosine kinases: a proof-of-concept study” (Eur J Med Chem, 2012).
Square brackets hold non-standard residues; d marks the D form. Peptide text beside a SMILES is read from it. * marks the point of attachment. Trp(6-Cl) = N[C@@H](Cc1c[nH]c2cc(Cl)ccc12)C(=O)O; Phe(4-Cl) = N[C@@H](Cc1ccc(Cl)cc1)C(=O)O; X2 = O=C(O)[C@H]1CCCC[C@@H]1C(=O)*

Molecular target: Insulin-like growth factor 1 receptor (Homo sapiens, UniProt P08069)
Sequence (P08069 31-736 limits assumed): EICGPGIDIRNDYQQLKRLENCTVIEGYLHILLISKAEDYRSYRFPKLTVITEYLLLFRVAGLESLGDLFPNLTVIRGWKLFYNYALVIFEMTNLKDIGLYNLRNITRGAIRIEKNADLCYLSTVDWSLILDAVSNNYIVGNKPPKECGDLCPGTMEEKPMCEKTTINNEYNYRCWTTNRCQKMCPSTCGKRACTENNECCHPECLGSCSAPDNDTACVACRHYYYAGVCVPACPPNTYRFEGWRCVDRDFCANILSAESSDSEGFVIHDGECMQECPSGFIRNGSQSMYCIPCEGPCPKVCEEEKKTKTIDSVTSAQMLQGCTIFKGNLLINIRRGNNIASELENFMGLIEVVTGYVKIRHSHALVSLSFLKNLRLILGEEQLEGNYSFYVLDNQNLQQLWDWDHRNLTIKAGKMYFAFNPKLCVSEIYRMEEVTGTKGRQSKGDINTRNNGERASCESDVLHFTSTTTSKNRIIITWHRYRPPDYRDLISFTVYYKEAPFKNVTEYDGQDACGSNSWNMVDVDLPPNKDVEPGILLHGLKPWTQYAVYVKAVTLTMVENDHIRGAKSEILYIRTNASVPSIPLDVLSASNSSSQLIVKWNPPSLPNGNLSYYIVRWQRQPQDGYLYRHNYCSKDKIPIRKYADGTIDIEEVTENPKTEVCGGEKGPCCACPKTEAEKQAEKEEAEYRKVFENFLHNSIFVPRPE
Sequence (P08069 741-1367 limits assumed): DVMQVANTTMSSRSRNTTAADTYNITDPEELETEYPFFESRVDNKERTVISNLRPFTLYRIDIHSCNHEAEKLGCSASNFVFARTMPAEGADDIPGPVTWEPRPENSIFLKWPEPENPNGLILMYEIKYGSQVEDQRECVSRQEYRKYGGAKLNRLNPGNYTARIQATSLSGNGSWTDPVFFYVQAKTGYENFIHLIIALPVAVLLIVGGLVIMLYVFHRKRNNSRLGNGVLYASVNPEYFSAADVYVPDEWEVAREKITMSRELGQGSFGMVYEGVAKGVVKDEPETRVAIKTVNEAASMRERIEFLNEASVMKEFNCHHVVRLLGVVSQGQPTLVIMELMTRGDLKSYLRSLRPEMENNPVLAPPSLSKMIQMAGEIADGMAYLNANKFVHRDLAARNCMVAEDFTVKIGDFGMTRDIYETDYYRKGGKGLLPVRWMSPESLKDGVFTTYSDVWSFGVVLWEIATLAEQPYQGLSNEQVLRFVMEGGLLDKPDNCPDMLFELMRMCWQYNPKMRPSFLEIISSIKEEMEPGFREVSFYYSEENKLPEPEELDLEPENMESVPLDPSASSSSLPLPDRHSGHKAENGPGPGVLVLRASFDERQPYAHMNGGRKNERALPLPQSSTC
Assay: Activity at pre-activated human GST-His6-tagged IGF-1R expressed in Sf9 cells assessed as initial phosphorylation rate at 10 uM measured every 2 mins for 60 mins by Michaelis-Menten constant based ADP Quest assay
Summary of the method: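 Reaction buffer was the same plus 0.1 mg/mL BSA, with kinase, peptide substrate and detection reagents. Started with ATP; fluorescence read every 2 min for 60 min; 3 independent experiments.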

Compound	Activity [nM/s]
CNC(=O)[C@H](Cc1c[nH]c2cc(Cl)ccc12)NC(=O)[C@H](CCC(=O)O)NC(=O)[C@H](Cc1ccccc1)NC(=O)[C@H](Cc1ccc(O)cc1)NC(=O)[C@H](CC(=O)O)NC(C)=O (HELM PEPTIDE1{[ac].D.Y.F.E.[O=C([C@H](Cc1c[nH]c2cc(Cl)ccc12)N[*:1])[*:2]].[CN[*:1]]}$$$$V2.0)	6.7
CNC(=O)[C@H](Cc1ccc(Cl)c(Cl)c1)NC(=O)CNC(=O)[C@H](Cc1ccccc1)NC(=O)[C@H](Cc1ccc(O)cc1)NC(=O)[C@H](CC(=O)O)NC(C)=O (HELM PEPTIDE1{[ac].D.Y.F.G.[O=C([C@H](Cc1ccc(Cl)c(Cl)c1)N[*:1])[*:2]].[CN[*:1]]}$$$$V2.0)	0.55
CNC(=O)[C@H](Cc1c[nH]c2ccccc12)NC(=O)[C@H](CCC(=O)O)NC(=O)[C@H](Cc1ccccc1)NC(=O)[C@H](Cc1ccc(O)cc1)NC(C)=O (HELM PEPTIDE1{[ac].Y.F.E.W.[CN[*:1]]}$$$$V2.0)	0.17
CNC(=O)[C@H](Cc1ccc(Cl)c(Cl)c1)NC(=O)[C@H](CCC(=O)O)NC(=O)[C@H](Cc1ccccc1)NC(=O)[C@H](Cc1ccc(O)cc1)NC(=O)[C@H](CC(=O)O)NC(C)=O (HELM PEPTIDE1{[ac].D.Y.F.E.[O=C([C@H](Cc1ccc(Cl)c(Cl)c1)N[*:1])[*:2]].[CN[*:1]]}$$$$V2.0)	2.1
CNC(=O)[C@H](Cc1ccc2ccccc2c1)NC(=O)CNC(=O)[C@H](Cc1ccccc1)NC(=O)[C@H](Cc1ccc(O)cc1)NC(=O)[C@H](CC(=O)O)NC(C)=O (HELM PEPTIDE1{[ac].D.Y.F.G.[O=C([C@H](Cc1ccc2ccccc2c1)N[*:1])[*:2]].[CN[*:1]]}$$$$V2.0)	0.24
CNC(=O)[C@H](Cc1c[nH]c2ccccc12)NC(=O)CNC(=O)[C@H](Cc1ccccc1)NC(=O)[C@H](Cc1ccc(O)cc1)NC(=O)[C@H](CC(=O)O)NC(C)=O	1.7
CNC(=O)[C@H](Cc1c[nH]c2ccccc12)NC(=O)[C@H](CCC(=O)O)NC(=O)[C@H](Cc1ccccc1)NC(=O)[C@H](Cc1ccc(O)cc1)NC(=O)[C@H](CC(N)=O)NC(C)=O (HELM PEPTIDE1{[ac].N.Y.F.E.W.[CN[*:1]]}$$$$V2.0)	2.8
CNC(=O)[C@H](Cc1c[nH]c2ccccc12)NC(=O)[C@H](CCC(=O)O)NC(=O)[C@H](Cc1ccccc1)NC(=O)[C@H](Cc1ccc(O)cc1)NC(=O)CCC(=O)O (HELM PEPTIDE1{[O=C(O)CCC(=O)[*:2]].Y.F.E.W.[CN[*:1]]}$$$$V2.0)	1.45
CNC(=O)[C@H](Cc1c[nH]c2ccccc12)NC(=O)[C@H](CCC(=O)O)NC(=O)[C@H](Cc1ccccc1)NC(=O)[C@H](Cc1ccc(O)cc1)NC(=O)[C@H](CC(=O)O)NC(C)=O	6.2
CNC(=O)[C@H](Cc1c[nH]c2cc(Cl)ccc12)NC(=O)CNC(=O)[C@H](Cc1ccccc1)NC(=O)[C@H](Cc1ccc(O)cc1)NC(=O)[C@H](CC(=O)O)NC(C)=O (HELM PEPTIDE1{[ac].D.Y.F.G.[O=C([C@H](Cc1c[nH]c2cc(Cl)ccc12)N[*:1])[*:2]].[CN[*:1]]}$$$$V2.0)	2.1
CNC(=O)[C@H](Cc1ccc(Cl)cc1)NC(=O)[C@H](CCC(=O)O)NC(=O)[C@H](Cc1ccccc1)NC(=O)[C@H](Cc1ccc(O)cc1)NC(=O)[C@H](CCC(=O)O)NC(C)=O (HELM PEPTIDE1{[ac].E.Y.F.E.[O=C([C@H](Cc1ccc(Cl)cc1)N[*:1])[*:2]].[CN[*:1]]}$$$$V2.0)	0.26
CNC(=O)[C@H](Cc1ccc(Cl)cc1)NC(=O)[C@H](CCC(=O)O)NC(=O)[C@H](Cc1ccccc1)NC(=O)[C@H](Cc1ccc(O)cc1)NC(=O)[C@H](CC(=O)O)NC(C)=O (HELM PEPTIDE1{[ac].D.Y.F.E.[O=C([C@H](Cc1ccc(Cl)cc1)N[*:1])[*:2]].[CN[*:1]]}$$$$V2.0)	2.6
CNC(=O)[C@H](Cc1ccc2ccccc2c1)NC(=O)[C@H](CCC(=O)O)NC(=O)[C@H](Cc1ccccc1)NC(=O)[C@H](Cc1ccc(O)cc1)NC(=O)[C@H](CC(=O)O)NC(C)=O (HELM PEPTIDE1{[ac].D.Y.F.E.[O=C([C@H](Cc1ccc2ccccc2c1)N[*:1])[*:2]].[CN[*:1]]}$$$$V2.0)	3.4
CNC(=O)[C@@H](Cc1c[nH]c2ccccc12)NC(=O)CNC(=O)[C@H](Cc1ccccc1)NC(=O)[C@H](Cc1ccc(O)cc1)NC(=O)[C@H](CC(=O)O)NC(C)=O	0.09
CNC(=O)[C@H](Cc1ccc(Cl)cc1)NC(=O)CNC(=O)[C@H](Cc1ccccc1)NC(=O)[C@H](Cc1ccc(O)cc1)NC(=O)[C@H](CC(=O)O)NC(C)=O (HELM PEPTIDE1{[ac].D.Y.F.G.[O=C([C@H](Cc1ccc(Cl)cc1)N[*:1])[*:2]].[CN[*:1]]}$$$$V2.0)	0.47
CNC(=O)[C@H](Cc1ccccc1)NC(=O)[C@H](CCC(=O)O)NC(=O)[C@H](Cc1ccccc1)NC(=O)[C@H](Cc1ccc(O)cc1)NC(=O)c1ccccc1[N+](=O)[O-] (HELM PEPTIDE1{[O=C(c1ccccc1[N+](=O)[O-])[*:2]].Y.F.E.F.[CN[*:1]]}$$$$V2.0)	4.6
CNC(=O)[C@H](Cc1ccccc1)NC(=O)[C@H](CCC(=O)O)NC(=O)[C@H](Cc1ccccc1)NC(=O)[C@H](Cc1ccc(O)cc1)NC(=O)[C@H](CC(N)=O)NC(C)=O (HELM PEPTIDE1{[ac].N.Y.F.E.F.[CN[*:1]]}$$$$V2.0)	0.46
CNC(=O)[C@H](Cc1c[nH]c2ccccc12)NC(=O)[C@H](CCC(=O)O)NC(=O)[C@H](Cc1ccccc1)NC(=O)[C@H](Cc1ccc(O)cc1)NC(=O)c1ccccc1[N+](=O)[O-] (HELM PEPTIDE1{[O=C(c1ccccc1[N+](=O)[O-])[*:2]].Y.F.E.W.[CN[*:1]]}$$$$V2.0)	3.3

Now from value to compound:

Activity [nM/s]	Compound
0.24	CNC(=O)[C@H](Cc1ccccc1)NC(=O)[C@H](CCC(=O)O)NC(=O)[C@H](Cc1ccccc1)NC(=O)[C@H](Cc1ccc(O)cc1)NC(=O)[C@H]1CCC[C@@H]1C(=O)O (HELM PEPTIDE1{[O=C(O)[C@H]1CCC[C@@H]1C(=O)[*:2]].Y.F.E.F.[CN[*:1]]}$$$$V2.0)
5.2	CNC(=O)[C@H](Cc1ccccc1)NC(=O)[C@H](CCC(=O)O)NC(=O)[C@H](Cc1ccccc1)NC(=O)[C@H](Cc1ccc(O)cc1)NC(=O)[C@H]1CCCC[C@@H]1C(=O)O (HELM PEPTIDE1{[O=C(O)[C@H]1CCCC[C@@H]1C(=O)[*:2]].Y.F.E.F.[CN[*:1]]}$$$$V2.0)
1.1	CNC(=O)[C@H](Cc1ccccc1)NC(=O)[C@H](CCC(=O)O)NC(=O)[C@H](Cc1ccccc1)NC(=O)[C@H](Cc1ccc(O)cc1)NC(=O)[C@@H]1CCCC[C@@H]1C(=O)O (HELM PEPTIDE1{[O=C(O)[C@H]1CCCC[C@H]1C(=O)[*:2]].Y.F.E.F.[CN[*:1]]}$$$$V2.0)
1.9	CNC(=O)[C@H](Cc1ccccc1)NC(=O)[C@H](CCC(=O)O)NC(=O)[C@H](Cc1ccccc1)NC(=O)[C@H](Cc1ccc(O)cc1)NC(=O)C1CCC1C(=O)O (some centres undefined) (HELM PEPTIDE1{[O=C(O)C1CCC1C(=O)[*:2]].Y.F.E.F.[CN[*:1]]}$$$$V2.0)
4.3	CNC(=O)[C@H](Cc1c[nH]c2ccccc12)NC(=O)[C@H](CCC(=O)O)NC(=O)[C@H](Cc1ccccc1)NC(=O)[C@H](Cc1ccc(O)cc1)NC(=O)C1CCC1C(=O)O (some centres undefined) (HELM PEPTIDE1{[O=C(O)C1CCC1C(=O)[*:2]].Y.F.E.W.[CN[*:1]]}$$$$V2.0)
0.84	CNC(=O)[C@H](Cc1c[nH]c2ccccc12)NC(=O)[C@H](CCC(=O)O)NC(=O)[C@H](Cc1ccccc1)NC(=O)[C@H](Cc1ccc(O)cc1)NC(=O)[C@H]1CCC[C@@H]1C(=O)O (HELM PEPTIDE1{[O=C(O)[C@H]1CCC[C@@H]1C(=O)[*:2]].Y.F.E.W.[CN[*:1]]}$$$$V2.0)
4	CNC(=O)[C@H](Cc1ccc(Cl)cc1)NC(=O)[C@H](CCC(=O)O)NC(=O)[C@H](Cc1ccccc1)NC(=O)[C@H](Cc1ccc(O)cc1)NC(=O)[C@H]1CCCC[C@@H]1C(=O)O (X2-YFE[Phe(4-Cl)]-NHMe)
1.7	CNC(=O)[C@H](Cc1ccccc1)NC(=O)[C@H](CCC(=O)O)NC(=O)[C@H](Cc1ccccc1)NC(=O)[C@H](Cc1ccc(O)cc1)NC(=O)[C@H](CC(=O)O)NC(C)=O (HELM PEPTIDE1{[ac].D.Y.F.E.F.[CN[*:1]]}$$$$V2.0)
0.17	CNC(=O)[C@H](Cc1ccccc1)NC(=O)[C@H](CCC(=O)O)NC(=O)[C@H](Cc1ccccc1)NC(=O)[C@H](Cc1ccc(O)cc1)NC(=O)[C@@H]1CCCC[C@H]1C(=O)O (HELM PEPTIDE1{[O=C(O)[C@@H]1CCCC[C@H]1C(=O)[*:2]].Y.F.E.F.[CN[*:1]]}$$$$V2.0)
7.5	CNC(=O)[C@H](Cc1c[nH]c2cc(Cl)ccc12)NC(=O)[C@H](CCC(=O)O)NC(=O)[C@H](Cc1ccccc1)NC(=O)[C@H](Cc1ccc(O)cc1)NC(=O)[C@H]1CCCC[C@@H]1C(=O)O (X2-YFE[Trp(6-Cl)]-NHMe)
1.1	CNC(=O)[C@H](Cc1c[nH]c2ccccc12)NC(=O)[C@H](CCC(=O)O)NC(=O)[C@H](Cc1ccccc1)NC(=O)[C@H](Cc1ccc(O)cc1)NC(=O)[C@@H]1CCCC[C@H]1C(=O)O
5.4	CNC(=O)[C@H](Cc1c[nH]c2ccccc12)NC(=O)[C@H](CCC(=O)O)NC(=O)[C@H](Cc1ccccc1)NC(=O)[C@H](Cc1ccc(O)cc1)NC(=O)[C@@H]1CCC[C@H]1C(=O)O (HELM PEPTIDE1{[O=C(O)[C@@H]1CCC[C@H]1C(=O)[*:2]].Y.F.E.W.[CN[*:1]]}$$$$V2.0)
3.8	CNC(=O)[C@H](Cc1ccccc1)NC(=O)[C@H](CCC(=O)O)NC(=O)[C@H](Cc1ccccc1)NC(=O)[C@H](Cc1ccc(O)cc1)NC(=O)[C@@H]1CCC[C@H]1C(=O)O (HELM PEPTIDE1{[O=C(O)[C@@H]1CCC[C@H]1C(=O)[*:2]].Y.F.E.F.[CN[*:1]]}$$$$V2.0)
4.6	CNC(=O)[C@H](Cc1c[nH]c2ccccc12)NC(=O)[C@H](CCC(=O)O)NC(=O)[C@H](Cc1ccccc1)NC(=O)[C@H](Cc1ccc(O)cc1)NC(=O)[C@@H]1CCCC[C@@H]1C(=O)O
0.51	CNC(=O)[C@@H](Cc1c[nH]c2ccccc12)NC(=O)[C@H](CCC(=O)O)NC(=O)[C@H](Cc1ccccc1)NC(=O)[C@H](Cc1ccc(O)cc1)NC(=O)[C@H]1CCCC[C@@H]1C(=O)O
10.9	CNC(=O)[C@H](Cc1c[nH]c2ccccc12)NC(=O)[C@H](CCC(=O)O)NC(=O)[C@H](Cc1ccccc1)NC(=O)[C@H](Cc1ccc(O)cc1)NC(=O)[C@H]1CCCC[C@@H]1C(=O)O
